These results are taken from ChEMBL document CHEMBL1255491, “Altered growth, pigmentation, and antimicrobial susceptibility properties of Staphylococcus aureus due to loss of the major cold shock gene cspB” (2010).

One may read the MIC as the least concentration at which growth counts as inhibited. Low values mean a more susceptible organism, high ones a less susceptible organism.

Format in all cases: functional
For assay [1], the system named is Staphylococcus aureus. The assay is described as follows: Ratio of MIC for methicillin-resistant Staphylococcus aureus COL grown at 15 degC and measured at 37 degC to MIC for methicillin-resistant Staphylococcus aureus COL grown at 15 degC and measured at 15 degC by Etest.
For assay [2], the system named is Staphylococcus aureus. In words: Antimicrobial activity against methicillin-resistant Staphylococcus aureus COL grown at 37 degC and measured at 37 degC by Etest. In outline: (§1)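 Strain COL was grown in TSB at 37°C to mid-log phase, split into equal halves, and kept 1 h at 37°C (control) or 15°C (cold shock). Etest strips for daptomycin, gentamicin or trimethoprim-sulfamethoxazole were then applied per the manufacturer.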

For assay [3], the system named is Staphylococcus aureus. The assay is described as follows: Antimicrobial activity against methicillin-resistant Staphylococcus aureus isolate COL by Etest. In a few lines: (§2)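 MIC by Etest strip (daptomycin, gentamicin, teicoplanin, trimethoprim-sulfamethoxazole), following the manufacturer's protocol with changes. Inoculum came from cells grown in TSB at 37°C for at least 20 h.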

Assay [4] has as its system Staphylococcus aureus. The assay is described as follows: Antimicrobial activity against Staphylococcus aureus BD1 harboring aphA-3 insertion in cspB gene by Etest. In outline:
as §2

The subject of assay [5] is Staphylococcus aureus. In words: Antimicrobial activity against Staphylococcus aureus BD2 harboring wild-type cspB gene by Etest. In outline: as §2
The test system of assay [6] is Staphylococcus aureus. The assay is described as follows: Antimicrobial activity against methicillin-resistant Staphylococcus aureus COL grown at 15 degC and measured at 15 degC by Etest.
Assay [7] has as its system Staphylococcus aureus. The assay is described as follows: Ratio of MIC for methicillin-resistant Staphylococcus aureus COL grown at 37 degC and measured at 37 degC to MIC for methicillin-resistant Staphylococcus aureus COL grown at 37 degC and measured at 15 degC by Etest.
Assay [8] concerns Staphylococcus aureus. In words: Antimicrobial activity against methicillin-resistant Staphylococcus aureus COL grown at 15 degC and measured at 37 degC by Etest. In a few lines:
as §1

Assay [9] has as its system Staphylococcus aureus. In words: Antimicrobial activity against methicillin-resistant Staphylococcus aureus COL grown at 37 degC and measured at 15 degC by Etest. In outline: as §1

In brackets after ≈: the same amount, converted by molar mass.

`CCCCCCCCCC(=O)N[C@@H](Cc1c[nH]c2ccccc12)C(=O)N[C@H](CC(N)=O)C(=O)N[C@@H](CC(=O)O)C(=O)N[C@@H]1C(=O)NCC(=O)N[C@@H](CCCN)C(=O)N[C@@H](CC(=O)O)C(=O)N[C@H](C)C(=O)N[C@@H](CC(=O)O)C(=O)NCC(=O)N[C@H](CO)C(=O)N[C@@H]([C@H](C)CC(=O)O)C(=O)N[C@@H](CC(=O)c2ccccc2N)C(=O)O[C@@H]1C`: the Ratio is 2.4 with Staphylococcus aureus [1] and 4 in the assay on Staphylococcus aureus [7]. For the same molecule, the MIC in the assay with Staphylococcus aureus [2] came to 1.5 µg/mL (≈ 0.926 µM); with Staphylococcus aureus [3], 1.5 µg/mL (≈ 0.926 µM); in the assay with Staphylococcus aureus [4] it was 0.064 µg/mL (≈ 0.0395 µM); against Staphylococcus aureus [5], 2 µg/mL (≈ 1.23 µM); with Staphylococcus aureus [6], 0.63 µg/mL (≈ 0.389 µM); against Staphylococcus aureus [8] it was 1.5 µg/mL (≈ 0.926 µM). Moreover, in the assay on Staphylococcus aureus [9], the lowest concentration to inhibit growth (MIC) was 0.46 µg/mL (≈ 0.284 µM).
GENTAMICIN: the MIC is 0.34 µg/mL in the assay with Staphylococcus aureus [2]; 0.38 µg/mL in the assay on Staphylococcus aureus [3]; 32 µg/mL in the assay on Staphylococcus aureus [4]; 0.38 µg/mL with Staphylococcus aureus [5]; 0.29 µg/mL against Staphylococcus aureus [6]; 0.38 µg/mL in the assay on Staphylococcus aureus [8]. Besides, 0.21 µg/mL was the least that counted as inhibitory with Staphylococcus aureus [9] (MIC).
On to `CC(=O)N[C@@H]1[C@H](Oc2c3cc4cc2Oc2ccc(cc2Cl)[C@@H](O[C@@H]2O[C@@H](CO)[C@@H](O)[C@H](O)[C@@H]2NC(C)=O)[C@@H]2NC(=O)[C@H](NC(=O)[C@@H]4NC(=O)[C@H]4NC(=O)[C@@H](Cc5ccc(c(Cl)c5)O3)NC(=O)[C@H](N)c3ccc(O)c(c3)Oc3cc(O)cc4c3)c3ccc(O)c(c3)-c3c(O[C@H]4O[C@H](CO)[C@@H](O)[C@@H](O)[C@@H]4O)cc(O)cc3[C@@H](C(=O)O)NC2=O)O[C@@H](CO)[C@@H](O)[C@@H]1O`, for which the MIC in the assay with Staphylococcus aureus [3] amounted to 3 µg/mL (≈ 1.7 µM); in the assay with Staphylococcus aureus [4] it was 0.75 µg/mL (≈ 0.424 µM); with Staphylococcus aureus [5] it was 2 µg/mL (≈ 1.13 µM).
